In article PMC9283305 (Nitric oxide : biology and chemistry, 2022):
Like-named read-outs stand apart in the source and are kept apart here.

Tests used:
[1] = biological target: T1, H81Q (Homo sapiens, UniProt Q8WWM9, H81Q); test: UV-Vis difference spectroscopy titration of ferric cytoglobin; type: binding; conditions: SD, n = 3
In short: (§1)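 Ferric globin (5–15 μM) was titrated with imidazole stocks (1–100 mM) to about 100–15000 μM final. Buffer was 100 mM sodium phosphate, pH 7.4, at 25 °C. UV-Vis difference spectra were taken, and the max–min absorbance difference was plotted against ligand. KD came from a 1:1 quadratic binding fit. At least triplicate, with ≥2 protein batches; mean ± SD.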

[2] = biological target: T2, H81A (Homo sapiens, UniProt Q8WWM9, H81A); test: as above; type: binding; conditions: SD, n = 3
In short: as §1

[3] = biological target: T3, H81W (Homo sapiens, UniProt Q8WWM9, H81W); test: as above; type: binding; conditions: SD, n = 3
In short: as §1

[4] = biological target: T4, Wild-type Cygb (Homo sapiens, UniProt Q8WWM9); test: as above; type: binding; conditions: SD, n = 3
In short: as §1

[5] = biological target: T5, H81L (Homo sapiens, UniProt Q8WWM9, H81L); test: as above; type: binding; conditions: SD, n = 3
In short: as §1

[6] = biological target: T1, H81Q; test: UV-Vis difference spectroscopy titration of ferric cytoglobin; type: binding; conditions: SD, n = 3; remark: listed apart in the source
[7] = biological target: T2, H81A; test: as above; type: binding; conditions: SD, n = 3; remark: listed apart in the source
[8] = biological target: T6, K116E (Homo sapiens, UniProt Q8WWM9, K116E); test: as above; type: binding; conditions: SD, n = 3
[9] = biological target: T4, Wild-type Cygb; test: as above; type: binding; conditions: SD, n = 3; remark: listed apart in the source
[10] = biological target: T5, H81L; test: as above; type: binding; conditions: SD, n = 3; remark: listed apart in the source
[11] = biological target: T3, H81W; test: as above; type: binding; conditions: SD, n = 3; remark: listed apart in the source
[12] = biological target: T1, H81Q; test: UV-Vis difference spectroscopy titration of ferric cytoglobin; type: binding; conditions: SD, n = 3; remark: listed apart in the source
In short: (§2)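 Sodium oleate stocks (50 mM in water, −20 °C) were diluted in buffer before use. Ferric globin (5–15 μM) in 100 mM sodium phosphate, pH 7.4, 25 °C was titrated with 200 μM–5 mM stocks to about 60–1500 μM oleate. The max–min difference-spectrum amplitude was plotted against oleate, and KD came from a 1:1 quadratic fit. At least triplicate, with ≥2 protein batches; mean ± SD.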

[13] = biological target: T3, H81W; test: as above; type: binding; conditions: SD, n = 3; remark: listed apart in the source
In short: as §2

[14] = biological target: V105Y (Homo sapiens, UniProt Q8WWM9, V105Y); test: as above; type: binding; conditions: SD, n = 3
In short: as §2

[15] = biological target: L108Q (Homo sapiens, UniProt Q8WWM9, L108Q); test: as above; type: binding; conditions: SD, n = 3
In short: as §2

[16] = biological target: T5, H81L; test: as above; type: binding; conditions: SD, n = 3; remark: listed apart in the source
In short: as §2

[17] = biological target: T6, K116E; test: as above; type: binding; conditions: SD, n = 3; remark: listed apart in the source
In short: as §2

[18] = biological target: T2, H81A; test: as above; type: binding; conditions: SD, n = 3; remark: listed apart in the source
In short: as §2

[19] = biological target: R84E (Homo sapiens, UniProt Q8WWM9, R84E); test: as above; type: binding; conditions: SD, n = 3
In short: as §2

[20] = biological target: T91D (Homo sapiens, UniProt Q8WWM9, T91D); test: as above; type: binding; conditions: SD, n = 3
In short: as §2

[21] = cited from earlier work
[22] = 37°C, 100 mM sodium phosphate, pH 7.4

T2 sequence (Q8WWM9 whole entry H81A): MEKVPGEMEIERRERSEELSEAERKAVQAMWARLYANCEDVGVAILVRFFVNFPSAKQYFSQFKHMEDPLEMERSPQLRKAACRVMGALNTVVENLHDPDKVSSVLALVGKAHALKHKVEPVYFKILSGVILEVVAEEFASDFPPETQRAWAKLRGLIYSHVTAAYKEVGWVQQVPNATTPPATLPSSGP
T1 sequence (Q8WWM9 whole entry H81Q): as the sequence (Q8WWM9 whole entry H81A) above, with A81Q counted along it
T5 sequence (Q8WWM9 whole entry H81L): as the sequence (Q8WWM9 whole entry H81A) above, with A81L counted along it
T3 sequence (Q8WWM9 whole entry H81W): as the sequence (Q8WWM9 whole entry H81A) above, with A81W counted along it
T4 sequence (Q8WWM9 whole entry): as the sequence (Q8WWM9 whole entry H81A) above, with A81H counted along it
T6 sequence (Q8WWM9 whole entry K116E): as the sequence (Q8WWM9 whole entry H81A) above, with A81H, K116E counted along it
Chain of V105Y (Q8WWM9 whole entry V105Y): as the sequence (Q8WWM9 whole entry H81A) above, with A81H, V105Y counted along it
Chain of R84E (Q8WWM9 whole entry R84E): as the sequence (Q8WWM9 whole entry H81A) above, with A81H, R84E counted along it
Chain of L108Q (Q8WWM9 whole entry L108Q): as the sequence (Q8WWM9 whole entry H81A) above, with A81H, L108Q counted along it
Chain of T91D (Q8WWM9 whole entry T91D): as the sequence (Q8WWM9 whole entry H81A) above, with A81H, T91D counted along it

For c1c[nH]cn1 [Imidazole, imidazole], the Kd [1] was 15.3 ± 11 µM, the Kd [2] was 10.6 ± 6.2 µM and the Kd [3] was 7.3 ± 0.9 µM. For the same compound, the Kd [4] was 820 ± 150 µM and the Kd [5] was 23.5 ± 4.4 µM.
Work on CCCCCCCC(=O)O [Octanoic acid, octanoic acid, added as sodium octanoate] yielded a Kd [6] of 250 ± 10 µM, a Kd [7] of 1520 ± 890 µM and a Kd [8] of 185000 ± 13000 µM. For the same compound, the Kd [9] was 1590 ± 740 µM, the Kd [10] was 950 ± 80 µM and the Kd [11] was 140 ± 10 µM.
For CCCCCCCC/C=C\CCCCCCCC(=O)O [Oleic acid, oleic acid (18:1 cis-9), added as sodium oleate], the Kd [12] was 46 ± 8 µM, the Kd [13] was 32 ± 10 µM and the Kd [14] was 4.8 ± 3.2 µM. It also gave a Kd [15] of 14 ± 3 µM, a Kd [16] of 36 ± 13 µM and a Kd [17] of 62 ± 23 µM. The Kd [18] was 24 ± 2 µM, the Kd [19] was 170 ± 90 µM and the Kd [20] was 5.7 ± 1.4 µM.
In the case of “Hemoglobin R-State: hemoglobin in the R-state [reference compound]”, the “Nitrite reductase reaction rate constant” value [21, 22] is listed as 6.0^a M^−1s^−1.
In the case of “Hemoglobin T-State: hemoglobin in the T-state [reference compound]”, the “Nitrite reductase reaction rate constant” value [21, 22] is listed as 0.12^a M^−1s^−1.
For “Myoglobin F43H/H64A: myoglobin double mutant Phe43(CD1) to His and His64 to Ala [reference compound]”, the “Nitrite reductase reaction rate constant” value ([21]; Mb values determined at 25°C) is listed as 49.8 ± 1.5^c M^−1s^−1.
For “Myoglobin F43H: myoglobin mutant with histidine instead of Phe43(CD1) [reference compound]”, the “Nitrite reductase reaction rate constant” value ([21]; Mb values determined at 25°C) is listed as 1.4 ± 0.1^c M^−1s^−1.
For “Myoglobin H64A: myoglobin distal histidine His64 to Ala mutant [reference compound]”, the “Nitrite reductase reaction rate constant” value ([21]; Mb values determined at 25°C) is given as 1.8 ± 0.3^b M^−1s^−1.
In the case of “Myoglobin Wild-type: wild-type myoglobin [reference compound]”, the “Nitrite reductase reaction rate constant” value ([21]; Mb values determined at 25°C) is listed as 5.6 ± 0.6^b M^−1s^−1.
